Screening results: PubChem, several laboratories
MEX-5 binding = MEX-5 zinc finger RNA-binding disruptors – biochemical, C. elegans, fluorescence polarization, MLPCN library, primary screen; MEX-5/FITC-TCR2 RNA binding; active compounds read low; activity score (negative = inhibition of binding), % at 10 µM; hit rate 0.38% among 300,000;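 active = inhibition past about -25% in most replicates, and total fluorescence under double the plate's negative control median, limit read from the data; inconclusive = replicates evenly split on the limit, or fluorescence at least double controls; inactive = too little inhibition in most replicates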;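 note: 0% = DMSO and -100% = 5 µM competing unlabeled TCR2 RNA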
Target sequence (Q9XUB2 whole entry, looked up): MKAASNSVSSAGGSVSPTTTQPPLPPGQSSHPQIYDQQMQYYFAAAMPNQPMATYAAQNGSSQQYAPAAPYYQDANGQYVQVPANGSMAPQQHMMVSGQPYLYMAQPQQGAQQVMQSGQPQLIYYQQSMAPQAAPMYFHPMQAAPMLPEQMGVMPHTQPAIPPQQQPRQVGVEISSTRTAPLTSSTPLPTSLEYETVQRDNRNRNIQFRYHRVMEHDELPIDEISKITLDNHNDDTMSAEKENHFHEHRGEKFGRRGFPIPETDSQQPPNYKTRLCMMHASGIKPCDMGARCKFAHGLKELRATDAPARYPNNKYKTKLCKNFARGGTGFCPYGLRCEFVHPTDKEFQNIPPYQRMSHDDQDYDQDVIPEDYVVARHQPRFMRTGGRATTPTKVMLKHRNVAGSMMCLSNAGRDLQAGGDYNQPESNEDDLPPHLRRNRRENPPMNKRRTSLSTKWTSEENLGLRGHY
PKD1 kinase inh = inhibitors of human PKD1 kinase, biochemical, fluorescence polarization; PKD1 kinase fluorescence polarization assay; hit rate 0.056% among 200,000; Serine/threonine-protein kinase D1 (Homo sapiens), Q15139; inhibition, % (concentration not given with the values); AID 797, 2007
RanGTP-Imp inh = inhibitors of RanGTP-importin-beta interaction, primary screen, biochemical, FRET, CFP-Ran, YFP-importin-beta, homogeneous; inhibition, % (no concentration beside the values); Ran GTPase (GTP-bound) - importin-beta complex; hit rate 1.1% among 300,000; AID 2216, 2009; cell-free CFP-Ran/YFP-importin-beta FRET ratio;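 active = more than half of the replicate wells show a fall in the fluorescence ratio signal beyond about 16%, limit read from the data, passing the limit was not always enough; inconclusive = exactly half of the replicate wells pass the set limit; inactive = fewer than half of replicates pass the limit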;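 note: 0% = DMSO wells and 100% = Ran loaded with GDP instead of GTP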
EBV gp42 inh = Epstein-Barr virus gp42 inhibitors, primary screen, biochemical, uHTS, fluorescence polarization; Glycoprotein 42 (Epstein-Barr virus (strain AG876)), Q1HVG2; Fluorescence polarization binding assay, mP read-out; inhibition, % (tested at 21.74 µM); hit rate 0.42% among 220,000; AID 1085, 2008
Target sequence (Q1HVG2 whole entry, looked up): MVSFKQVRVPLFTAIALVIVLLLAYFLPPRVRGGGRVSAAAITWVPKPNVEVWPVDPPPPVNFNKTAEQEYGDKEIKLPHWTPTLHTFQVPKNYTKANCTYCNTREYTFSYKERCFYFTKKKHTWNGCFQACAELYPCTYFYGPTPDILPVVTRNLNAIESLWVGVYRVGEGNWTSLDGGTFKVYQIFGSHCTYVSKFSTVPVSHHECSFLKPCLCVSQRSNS
Runt-CBFb FRET = inhibitors of RUNX1 Runt–CBFb binding, primary screen, biochemical, FRET, Cerulean-Runt, Venus-CBFb, uHTS. Runt-related transcription factor 1 (Homo sapiens) + Core-binding factor subunit beta …. Cerulean-Runt/Venus-CBFb FRET ratio 530/480, 1 h. inhibition, % at 20 µM. hit rate 0.46% among 220,000. AID 1496, 2009;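 active = inhibition over about 50% at 20 µM in the single-dose screen, limit read from the data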;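 note: 0% = DMSO wells and 100% = excess unlabeled CBFb competitor control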
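Assay system: Cerulean-Runt domain / Medium: Tris 50 mM pH 7.5, KCl, K2SO4, 0.01% BSA / Timing: protein complex preformed 1 h, compound exposure 1 h, room temperature, dark / Measured by: FRET, excitation 422 nm, emission at 530 and 480 nm / Evaluation: loss of energy transfer signal / Control set: 5 µM unlabeled CBFb as full-inhibition high control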
Runt-SMMHC FRET = inhibitors of RUNX1 Runt–CBFb-SMMHC binding, primary screen, biochemical, FRET, Cerulean-Runt, Venus-CBFb-SMMHC, uHTS; Cerulean-Runt/Venus-CBFb-SMMHC FRET ratio 530/480, 1 h; inhibition, % at 20 µM; hit rate 0.74% among 220,000; Runt-related transcription factor 1 (Homo sapiens) + Core-binding factor subunit beta …;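 active = mean inhibition across duplicate retests at 20 µM reaching about 50%, limit read from the data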;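 note: 0% = DMSO wells and 100% = wells with excess untagged CBFb-SMMHC; inhibitors lower the FRET ratio by blocking Runt binding to CBFb-SMMHC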
* hit, by the source's call; ? = inconclusive; · = not tested or not shown. Compounds with a hit are over-represented: about 2% of the library has one in this group of screens. Cut-off read from the data, not from the text of the source, unless noted: active = inhibition above about 50%; inactive = the rest.

SMILES | MEX-5 binding | PKD1 kinase inh | RanGTP-Imp inh | EBV gp42 inh | Runt-CBFb FRET | Runt-SMMHC FRET
CCN(CC)S(=O)(=O)c1ccc(/C=C/C(=O)Nc2ccc(Br)cc2F)cc1 | 0.5 | 1.5 | 2.3 | -6.0 | 0.7 | 0.6
Cc1cccc(C(=O)NCC(=O)OCC(=O)N(C)CC(=O)Nc2ccc(F)cc2)c1 | 0.8 | · | 1.3 | · | · | ·
c1ccc(CNc2c3ccccc3nc3ccccc23)cc1 | -2.2 | · | 91.3* | · | · | ·
Oc1c(C=Nc2ccc(Cl)cn2)sc2ccccc12 | 0.7 | · | ? | 3.3 | 22.5 | -11.2
N#CC1=C(N)SC(N)=C(C#N)C1c1ccoc1 | -7.4 | 6.2 | 40.1* | -28.6 | 12.6 | -28.3
C=CCN1C(=O)/C(=C2/Sc3ccc(OC)cc3N2C)SC1=Nc1ccc(OC)cc1 | -0.9 | -0.6 | -0.8 | -22.9 | 0.9 | 0.1
COc1ccc(/C=C2\CCCc3c2nc2ccccc2c3C(=O)O)cc1OC | -73.2* | · | 37.3* | 105.3* | 11.9 | 81.0*
COC1CCCN(Cc2c(C(=O)N3CCN(C4CCCCC4)CC3)nc3ccccn23)C1 (stereo not drawn) | -12.8 | · | 103.8* | · | · | ·
COc1ccc2c(c1)NC(c1cc(Cl)cc(Cl)c1O)c1cccn1-2 (stereo not drawn) | · | -6.3 | · | 14.1 | 13.3 | -5.9
C=CCOc1ccc(/C=C/C(=O)OCC(=O)Nc2c(C)n(C)n(-c3ccccc3)c2=O)cc1 | 1.5 | · | -3.4 | · | · | ·
COc1ccc(S(=O)(=O)N(CC(C)C)C2CCS(=O)(=O)C2)cc1OC (stereo not drawn) | 1.7 | · | 1.6 | · | · | ·
NC(=O)c1ccccc1NC(=O)COC(=O)C1(c2ccccc2)CC1 | -0.2 | · | 5.3 | · | · | ·
CCOC(=O)CC(=O)CSc1nc2c(c(C)c1C#N)CCC2 | 5.2 | -3.5 | 24.3* | 2.6 | 11.1 | 12.8
Cc1ccc(NC(=S)c2ccc3ccccc3n2)c(C)c1 | -37.9* | · | 11.6 | · | · | ·
N#Cc1c(NC(=O)C2CC(c3ccccc3Cl)=NO2)sc2c1CCC2 (stereo not drawn) | 0.8 | -9.2 | 2.8 | -16.8 | 0.5 | 0.0
c1cc2c3c(cccc3c1)C(N1CCCCCC1)=N2 | -8.3 | 0.9 | 23.4* | -13.0 | -17.2 | 60.5
CNc1sc(C(=O)c2cccs2)c(N)c1-c1nc2ccccc2s1 | 3.0 | -7.0 | -0.7 | -18.3 | 7.5 | 76.1*
COC(CNC(=O)c1ccc2c3c(onc13)-c1ccccc1C2=O)OC | ? | · | -58.9 | 189.9* | -6.6 | -350.7
Oc1c(C=Nc2cccnc2)sc2ccccc12 | 10.8 | 0.5 | 21.6* | -116.4 | 33.7 | 62.9*
COC(=O)CCCC1=CC2=CC(=O)C(C)(O)C(=O)C2=CO1 (stereo not drawn) | -38.7* | · | -4.0 | · | · | ·
CC(C)c1ccc(N(CC(=O)NCCSCc2ccco2)S(C)(=O)=O)cc1 | 1.4 | -0.4 | -0.1 | -6.4 | -3.4 | 0.6
O=c1[nH]c(SCc2ccc(F)cc2)nc2c1cnn2-c1ccc(F)cc1 | -1.8 | 2.8 | 1.8 | · | 0.0 | -0.6
Cn1c(=N)c(S(=O)(=O)c2ccccc2)cc2c(=O)n3ccccc3nc21 | · | -8.9 | · | 6.6 | 46.8 | 61.6*
Cc1onc(-c2ccccc2)c1C(=O)OCC(=O)NCc1ccc(F)cc1 | 0.2 | 0.0 | 0.1 | 7.3 | 20.2 | 0.2
Cc1cccc(Nc2ncnc(N)c2[N+](=O)[O-])n1 | -1.7 | -3.0 | -0.8 | 6.4 | 1.4 | 0.0
SMILES | MEX-5 binding | PKD1 kinase inh | RanGTP-Imp inh | EBV gp42 inh | Runt-CBFb FRET | Runt-SMMHC FRET
CCOC(=O)c1cc(-c2ccccc2)nc2nc(N(CC)CC)sc12 | -1.7 | · | 45.0* | · | · | ·
O=[N+]([O-])c1ccc(-c2cn(-c3ccc(Cl)cc3)c(=S)[nH]2)cc1 | 2.1 | -6.6 | -65.5 | 53.9* | -0.6 | -14.6
Cc1cccc(Cn2c(N3CCN(C)CC3)nc3c2c(=O)n(C)c(=O)n3C)c1 | -3.6 | · | 1.8 | · | · | ·
CCOC(=O)c1cc(-c2ccccc2)nc2nc(N3CCCCC3)sc12 | 1.1 | -11.7 | 11.7 | 18.2 | 36.6 | 96.1
CCOC(=O)CN1C(=O)S/C(=C\c2ccc(-c3ccc(C(=O)O)c(Cl)c3)o2)C1=O | -3.3 | · | 23.0* | · | · | ·
O=C(O)CCC(=O)N1CCN(c2nc(-c3ccccc3Cl)c3cc(Br)ccc3n2)CC1 | -0.3 | 1.4 | 30.9* | -11.6 | 35.7 | 85.1*
O=C(O)c1ccccc1NS(=O)(=O)c1cccc(-n2sc3ccccc3c2=O)c1 | -49.9* | · | 4.1 | · | · | ·
CN(C)CCCNC(=S)N(CCCO)Cc1cc2cc3c(cc2[nH]c1=O)OCO3 | -0.2 | · | 3.3 | · | · | ·
CC1=C(C#N)C(=O)N(C2CCS(=O)(=O)C2)C(=O)/C1=C\c1ccc(C)o1 (stereo not drawn) | ? | · | -2.4 | 117.9* | -19.4 | -146.3
N#CC1=C(N)N(c2ccc(F)cc2)C2=C(C1c1ccc(O)cc1)S(=O)(=O)CC2 (stereo not drawn) | · | -3.0 | · | 15.9 | 18.6 | 21.9
COc1ccc(/C=N/NC2=NS(=O)(=O)c3ccccc32)cc1 | 2.3 | · | -2.8 | · | · | ·
O=C(c1cccc(C(F)(F)F)c1)C1CCCN(C(=O)/C=C/c2cnc[nH]2)C1 (stereo not drawn) | 0.9 | · | -6.2 | · | · | ·
Cc1c(O)ccc2c(CN3CCN(C/C=C/c4ccccc4)CC3)cc(=O)oc12 | -1.1 | · | 52.3* | 0.4 | 44.5 | 81.2*
Nc1ccc(O)c(-c2nc3ccccc3s2)c1 | -5.2 | -7.9 | 24.8* | 21.2 | 7.6 | 28.1
CCC1NC(=S)NC(C)=C1C(=O)c1ccccc1 (stereo not drawn) | 0.1 | -3.3 | -2.4 | -6.3 | · | 0.4
CC(C)CN(C(=O)c1cccs1)C1CCS(=O)(=O)C1 (stereo not drawn) | 0.1 | · | 0.7 | · | · | ·
CC1(OC(=O)c2cnc3ccccc3n2)C(=O)C=C2C=C(C3CC3)OC=C2C1=O (stereo not drawn) | -53.0* | · | 0.3 | · | · | ·
Cc1ccc(CNC(=O)c2cc3c(=O)n4ccccc4nc3n(CC3CCCO3)c2=N)cc1 (stereo not drawn) | · | -1.7 | -9.7 | 10.6 | 18.4 | 62.6*
CCOC(=O)C1=C(C)N(C)C(=S)NC1c1c(OCC)ccc2ccccc12 (stereo not drawn) | -1.8 | 0.3 | 3.2 | -9.1 | -1.8 | 0.5
Cn1cc(/C=C2\SC(=S)N(NC(=O)c3ccccc3)C2=O)c2ccccc21 | 3.5 | -7.9 | -43.8 | 89.3* | -41.2 | -87.6
Cc1cc(N2C(=O)C(O)=C(C(=O)c3cc4ccccc4o3)C2c2cccs2)no1 (stereo not drawn) | 0.5 | · | 42.3* | · | · | ·
O=Cc1ccccc1-c1cn(CN2C(=O)c3ccccc3C2=O)nn1 | 2.2 | · | -2.9 | · | · | ·
Cc1cc(C)c(S(=O)(=O)Nc2cccc(S(=O)(=O)NC3=NCCC3)c2)c(C)c1 | 0.7 | 3.7 | 1.4 | -10.0 | -1.0 | 1.4
O=C(/C=C/c1c[nH]c2ccccc12)c1ccccc1 | 1.2 | -1.7 | 55.2* | -31.2 | 14.0 | -2.2
